Reference: ChEMBL document CHEMBL1926569, “Novel (E)-1-(4-methyl-2-(alkylamino)thiazol-5-yl)-3-arylprop-2-en-1-ones as potent antimicrobial agents” (2011)
Converted amounts (≈) assume the structure as drawn.

Experiments:
Salmonella typhimurium [1] = experiment: Antibacterial activity against Salmonella Typhimurium ATCC 13311 after 24 hrs by microdilution method; assay type: functional, Salmonella enterica subsp. enterica serovar Typhimurium; settings: Salmonella enterica, ATCC 13311, 24 h
Procedure, shortened: (§1)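 Broth microdilution in 96-well plates. Bacterial suspensions were adjusted in sterile saline to 1.0 × 10⁵ CFU/ml, prepared daily and kept at 4 °C. Compound was added to LB broth with 1.0 × 10⁴ CFU per well and shaken at 160 rpm for 24 h at […] (so in the source). MIC is the lowest concentration with no visible growth under a binocular microscope. OD655 was also read. Duplicate, repeated three times.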

Micrococcus flavus [2] = experiment: Antibacterial activity against Micrococcus flavus ATCC 10240 incubated for 24 hrs followed by serial sub-cultivation for 24 hrs by microdilution; assay type: functional; settings: ATCC 10240, 24 h
Procedure, shortened: (§2)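 MBC: after the 24 h LB broth microdilution (1.0 × 10⁴ CFU per well, 160 rpm), wells were serially sub-cultured into fresh broth plates and incubated a further 24 h. MBC is the lowest concentration with no visible growth, taken as 99.5% killing of the original inoculum. Duplicate, repeated three times.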

Aspergillus ochraceus [3] = experiment: Ratio of bifonazole to compound for Aspergillus ochraceus ATCC 12066; assay type: functional
Salmonella typhimurium [4] = experiment: Antibacterial activity against Salmonella Typhimurium ATCC 13311 incubated for 24 hrs followed by serial sub-cultivation for 24 hrs by microdilution; assay type: functional, Salmonella enterica subsp. enterica serovar Typhimurium; settings: Salmonella enterica, ATCC 13311, 24 h; procedure, shortened: as §2
Candida albicans [5] = experiment: Antifungal activity against Candida albicans isolated from human incubated for 72 hrs followed by serial sub-cultivation for 72 hrs by serial dilution technique; assay type: functional
Procedure, shortened: (§3)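 MFC: material from 72 h malt broth microdilution wells was serially sub-cultured into fresh broth plates and incubated a further 72 h at 28 °C. Fungicidal concentration is taken from growth after sub-culture. Duplicate, repeated three times.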

Trichoderma viride [6] = experiment: Antifungal activity against Trichoderma viride IAM 5061 after 72 hrs by serial dilution technique; assay type: functional; settings: IAM 5061, 72 h
Procedure, shortened: (§4)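 Modified microdilution in 96-well plates. Fungi were kept on malt agar at 4 °C. Spores were washed off in sterile 0.85% saline with 0.1% Tween 80. Compounds were dissolved at 1 mg/ml in 5% DMSO with 0.1% Tween 80 and added to malt broth with inoculum. Plates were shaken at 160 rpm for 72 h at 28 °C. Duplicate, repeated three times.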

Pseudomonas aeruginosa [7] = experiment: Antibacterial activity against Pseudomonas aeruginosa ATCC 27853 incubated for 24 hrs followed by serial sub-cultivation for 24 hrs by microdilution; assay type: functional; settings: ATCC 27853, 24 h; procedure, shortened: as §2
Penicillium ochrochloron [8] = experiment: Antifungal activity against Penicillium ochrochloron ATCC 9112 after 72 hrs by serial dilution technique; assay type: functional; settings: ATCC 9112, 72 h; procedure, shortened: as §4
Aspergillus niger [9] = experiment: Ratio of bifonazole to compound for Aspergillus niger ATCC 6275; assay type: functional
Pseudomonas aeruginosa [10] = experiment: Antibacterial activity against Pseudomonas aeruginosa ATCC 27853 after 24 hrs by microdilution method; assay type: functional; settings: ATCC 27853, 24 h; procedure, shortened: as §1
Aspergillus ochraceus [11] = experiment: Antifungal activity against Aspergillus ochraceus ATCC 12066 incubated for 72 hrs followed by serial sub-cultivation for 72 hrs by serial dilution technique; assay type: functional; settings: ATCC 12066, 72 h; procedure, shortened: as §3
Staphylococcus aureus [12] = experiment: Antibacterial activity against Staphylococcus aureus ATCC 6538 incubated for 24 hrs followed by serial sub-cultivation for 24 hrs by microdilution method; assay type: functional; settings: ATCC 6538, 24 h; procedure, shortened: as §2
Staphylococcus aureus [13] = experiment: Antibacterial activity against Staphylococcus aureus ATCC 6538 after 24 hrs by microdilution method; assay type: functional; settings: ATCC 6538, 24 h; procedure, shortened: as §1
Bacillus cereus [14] = experiment: Antibacterial activity against clinical isolate of Bacillus cereus after 24 hrs by microdilution method; assay type: functional; procedure, shortened: as §1
Penicillium ochrochloron [15] = experiment: Ratio of ketoconazole to compound for Penicillium ochrochloron ATCC 9112; assay type: functional
Aspergillus ochraceus [16] = experiment: Antifungal activity against Aspergillus ochraceus ATCC 12066 after 72 hrs by serial dilution technique; assay type: functional; settings: ATCC 12066, 72 h; procedure, shortened: as §4
Listeria monocytogenes [17] = experiment: Antibacterial activity against Listeria monocytogenes NCTC 7973 after 24 hrs by microdilution method; assay type: functional; settings: NCTC 7973, 24 h; procedure, shortened: as §1
Candida albicans [18] = experiment: Ratio of ketoconazole to compound for Candida albicans isolated from human; assay type: functional
Candida albicans [19] = experiment: Ratio of bifonazole to compound for Candida albicans isolated from human; assay type: functional
Penicillium ochrochloron [20] = experiment: Antifungal activity against Penicillium ochrochloron ATCC 9112 incubated for 72 hrs followed by serial sub-cultivation for 72 hrs by serial dilution technique; assay type: functional; settings: ATCC 9112, 72 h; procedure, shortened: as §3
Enterococcus faecalis [21] = experiment: Antibacterial activity against Enterococcus faecalis isolated from human incubated for 24 hrs followed by serial sub-cultivation for 24 hrs by microdilution; assay type: functional; procedure, shortened: as §2
Aspergillus ochraceus [22] = experiment: Antifungal activity against Aspergillus ochraceus after 72 hrs by serial dilution technique
Aspergillus flavus [23] = experiment: Antifungal activity against Aspergillus flavus ATCC 9643 incubated for 72 hrs followed by serial sub-cultivation for 72 hrs by serial dilution technique; assay type: functional; settings: ATCC 9643, 72 h; procedure, shortened: as §3
Aspergillus ochraceus [24] = experiment: Ratio of ketoconazole to compound for Aspergillus ochraceus ATCC 12066; assay type: functional
Talaromyces funiculosus [25] = experiment: Antifungal activity against Penicillium funiculosum ATCC 36839 after 72 hrs by serial dilution technique; assay type: functional; settings: ATCC 36839, 72 h; procedure, shortened: as §4
Trichoderma viride [26] = experiment: Antifungal activity against Trichoderma viride IAM 5061 incubated for 72 hrs followed by serial sub-cultivation for 72 hrs by serial dilution technique; assay type: functional; settings: IAM 5061, 72 h; procedure, shortened: as §3
Bacillus cereus [27] = experiment: Antibacterial activity against clinical isolate of Bacillus cereus incubated for 24 hrs followed by serial sub-cultivation for 24 hrs by microdilution; assay type: functional; procedure, shortened: as §2
Candida albicans [28] = experiment: Antifungal activity against Candida albicans isolated from human after 72 hrs by serial dilution technique; assay type: functional; procedure, shortened: as §4
Micrococcus flavus [29] = experiment: Antibacterial activity against Micrococcus flavus ATCC 10240 after 24 hrs by microdilution method; assay type: functional; settings: ATCC 10240, 24 h; procedure, shortened: as §1
Aspergillus niger [30] = experiment: Antifungal activity against Aspergillus niger ATCC 6275 incubated for 72 hrs followed by serial sub-cultivation for 72 hrs by serial dilution technique; assay type: functional; settings: ATCC 6275, 72 h; procedure, shortened: as §3
Listeria monocytogenes [31] = experiment: Antibacterial activity against Listeria monocytogenes NCTC 7973 incubated for 24 hrs followed by serial sub-cultivation for 24 hrs by microdilution; assay type: functional; settings: NCTC 7973, 24 h; procedure, shortened: as §2
Enterococcus faecalis [32] = experiment: Antibacterial activity against Enterococcus faecalis isolated from human after 24 hrs by microdilution method; assay type: functional; procedure, shortened: as §1
Escherichia coli [33] = experiment: Antibacterial activity against Escherichia coli ATCC 35210 after 24 hrs by microdilution method; assay type: functional; settings: ATCC 35210, 24 h; procedure, shortened: as §1
Aspergillus flavus [34] = experiment: Antifungal activity against Aspergillus flavus ATCC 9643 after 72 hrs by serial dilution technique; assay type: functional; settings: ATCC 9643, 72 h; procedure, shortened: as §4
Aspergillus niger [35] = experiment: Antifungal activity against Aspergillus niger ATCC 6275 after 72 hrs by serial dilution technique; assay type: functional; settings: ATCC 6275, 72 h; procedure, shortened: as §4
Pseudomonas aeruginosa [36] = experiment: Ratio of ampicillin MIC to compound MIC for Pseudomonas aeruginosa ATCC 27853; assay type: functional
Talaromyces funiculosus [37] = experiment: Ratio of bifonazole to compound for Penicillium funiculosum ATCC 36839; assay type: functional
Penicillium ochrochloron [38] = experiment: Ratio of bifonazole to compound for Penicillium ochrochloron ATCC 9112; assay type: functional
Aspergillus fumigatus [39] = experiment: Ratio of ketoconazole to compound for Aspergillus fumigatus isolated from human; assay type: functional
Escherichia coli [40] = experiment: Antibacterial activity against Escherichia coli ATCC 35210 incubated for 24 hrs followed by serial sub-cultivation for 24 hrs by microdilution; assay type: functional; settings: ATCC 35210, 24 h; procedure, shortened: as §2
Aspergillus fumigatus [41] = experiment: Antifungal activity against Aspergillus fumigatus isolated from human incubated for 72 hrs followed by serial sub-cultivation for 72 hrs by serial dilution technique; assay type: functional; procedure, shortened: as §3
Talaromyces funiculosus [42] = experiment: Antifungal activity against Penicillium funiculosum ATCC 36839 incubated for 72 hrs followed by serial sub-cultivation for 72 hrs by serial dilution technique; assay type: functional; settings: ATCC 36839, 72 h; procedure, shortened: as §3
Trichoderma viride [43] = experiment: Ratio of bifonazole to compound for Trichoderma viride IAM 5061; assay type: functional

MIC (Salmonella typhimurium [1]): 33.1 µM (≈ 10 µg/mL)
MIC (Trichoderma viride [6]): 33.1 µM (≈ 10 µg/mL)
MIC (Penicillium ochrochloron [8]): 66.2 µM (≈ 20 µg/mL)
MIC (Pseudomonas aeruginosa [10]): 82.8 µM (≈ 25 µg/mL)
MIC (Staphylococcus aureus [13]): 66.2 µM (≈ 20 µg/mL)
MIC (Bacillus cereus [14]): 66.2 µM (≈ 20 µg/mL)
MIC (Aspergillus ochraceus [16]): 66.2 µM (≈ 20 µg/mL)
MIC (Listeria monocytogenes [17]): 82.8 µM (≈ 25 µg/mL)
MIC (Aspergillus ochraceus [22]): 49.7 µM (≈ 15 µg/mL)
MIC (Talaromyces funiculosus [25]): 33.1 µM (≈ 10 µg/mL)
MIC (Candida albicans [28]): 33.1 µM (≈ 10 µg/mL)
MIC (Micrococcus flavus [29]): 31.3 µM (≈ 9.47 µg/mL)
MIC (Enterococcus faecalis [32]): 82.8 µM (≈ 25 µg/mL)
MIC (Escherichia coli [33]): 82.8 µM (≈ 25 µg/mL)
MIC (Aspergillus flavus [34]): 66.2 µM (≈ 20 µg/mL)
MIC (Aspergillus niger [35]): 49.7 µM (≈ 15 µg/mL)
Structure (SMILES): CCNc1nc(C)c(C(=O)/C=C/c2ccccc2OC)s1
MBC (Micrococcus flavus [2]): 82.8 µM (≈ 25 µg/mL)
Ratio (Aspergillus ochraceus [3]): 10
MBC (Salmonella typhimurium [4]): 82.8 µM (≈ 25 µg/mL)
MFC (Candida albicans [5]): 66.2 µM (≈ 20 µg/mL)
MBC (Pseudomonas aeruginosa [7]): 99.3 µM (≈ 30 µg/mL)
Ratio (Aspergillus niger [9]): 10
MFC (Aspergillus ochraceus [11]): 82.8 µM (≈ 25 µg/mL)
MBC (Staphylococcus aureus [12]): 99.3 µM (≈ 30 µg/mL)
Ratio (Penicillium ochrochloron [15]): 10
Ratio (Candida albicans [18]): 10
Ratio (Candida albicans [19]): 10
MFC (Penicillium ochrochloron [20]): 82.8 µM (≈ 25 µg/mL)
MBC (Enterococcus faecalis [21]): 82.8 µM (≈ 25 µg/mL)
MFC (Aspergillus flavus [23]): 82.8 µM (≈ 25 µg/mL)
Ratio (Aspergillus ochraceus [24]): 10
MFC (Trichoderma viride [26]): 66.2 µM (≈ 20 µg/mL)
MBC (Bacillus cereus [27]): 82.8 µM (≈ 25 µg/mL)
MFC (Aspergillus niger [30]): 66.2 µM (≈ 20 µg/mL)
MBC (Listeria monocytogenes [31]): 116 µM (≈ 35 µg/mL)
Ratio (Pseudomonas aeruginosa [36]): 10
Ratio (Talaromyces funiculosus [37]): 10
Ratio (Penicillium ochrochloron [38]): 10
Ratio (Aspergillus fumigatus [39]): 10
MBC (Escherichia coli [40]): 82.8 µM (≈ 25 µg/mL)
MFC (Aspergillus fumigatus [41]): 66.2 µM (≈ 20 µg/mL)
MFC (Talaromyces funiculosus [42]): 66.2 µM (≈ 20 µg/mL)
Ratio (Trichoderma viride [43]): 10
